Data set [1] relates to ER. As to conditions: ER+ cell lines; preclinical studies; cited from earlier work.
Data set [2] has as its system advanced ER-positive HER2-negative breast cancer. As to conditions: cited from earlier work.
The subject of data set [3] is PIK3CA/AKT1 mutations in ctDNA. Description: ctDNA BEAMing digital PCR, PIK3CA/AKT1 mutant allele frequency. It counts as in vivo, human. The note with it: first postbaseline ctDNA sample (cycle 3 day 1 or end-of-treatment). The procedure, abridged: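 Hotspot mutations were measured in plasma ctDNA by BEAMing digital PCR: AKT1 E17K and PIK3CA C420R, E542K, E545G/K, Q546K, M1043I, H1047L/R/Y. Mutant allele fraction at baseline was compared with the first available post-baseline sample (cycle 3 day 1 or end of treatment) in paired samples.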

In data set [4] the test system is postmenopausal women with ER+/HER2− locally advanced or metastatic breast cancer. Description: Phase I safety: adverse events. In kind it is in vivo, human. An outline of the steps: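 Oral tablets were given as a single lead-in dose on day −7, then once daily from day 1 in 28-day cycles. Escalation used a 3+3 design, starting at 600 mg/day with 400 mg steps, plus an expansion cohort at 1,400 mg/day. DLT window ran from day −7 through cycle 1 (35 days). AEs were graded by NCI CTCAE v4.0. All patients dosed on cycle 1 day 1 were included, summarised descriptively.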

Data set [5] deals with ESR1 mutations in ctDNA. Description: FACT next-generation sequencing ctDNA assay. It counts as in vivo, human. The note with it: 1,400 mg; vs 52% pretreatment.
Data set [6] deals with ER. Description: [18F]-fluoroestradiol. In kind it is in vivo, human. As to conditions: cycle 2 day 3 vs baseline; 9 patients with FES-avid disease; 600, 1,000, 1,400 mg.
For data set [7], the system named is ER+/HER2− advanced or metastatic breast cancer. Description: Antitumor activity by RECIST v1.1. It counts as in vivo, human.
Data set [8] relates to ER. As to conditions: preclinical studies; cited from earlier work.
In data set [9] the test system is ESR1 mutant and wild-type patient-derived xenograft models of ER+ breast cancer. As to conditions: preclinical, cited from earlier work.
The test system of data set [10] is ER. Description: IHC of ER protein in baseline and on-treatment biopsies. It counts as in vivo, human. As to conditions: on-treatment (cycle 2 or 3, day 8) vs baseline biopsies. An outline of the steps: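 Baseline and on-treatment tumour biopsies (cycle 2 or 3, day 8) were stained for ER by IHC in one laboratory and scored by one pathologist. H-score (0–300) = 3×% strong-intensity nuclei + 2×% intermediate + 1×% weak nuclei among tumour cells. Paired samples only.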

Setting [11] is: N = 42, considered related to study drug, any grade.
Where [12] appears, read: N = 42, considered related to study drug, grade 3.
Setting [13] is: N = 42, regardless of causality, any grade.
[14] abbreviates: N = 42, regardless of causality, grade 3.

Several values for one entry are separate records, joined by “and”; a condition that tells them apart may be missing. Identical values can stand only once. Entries after “also recorded” stand apart in the source; their conditions may differ. Like-named read-outs stand apart in the source and are kept apart here. Bounds are passed on as bounds.

On to `CC/C(=C(/c1ccc(/C=C/C(=O)O)cc1)c1ccc2[nH]ncc2c1)c1ccc(F)cc1Cl` [GDC-0810, reference compound], for which the ER antagonist/agonist profile entry in data set [1] is “partial agonism”.
On to `C[C@]12CC[C@@H]3c4ccc(O)cc4C[C@@H](CCCCCCCCC[S+]([O-])CCCC(F)(F)C(F)(F)F)[C@H]3[C@@H]1CC[C@@H]2O` (stereo partly drawn) [fulvestrant], for which the “Median PFS” value in data set [2] (SERENA-2, patients treated with fulvestrant) was 3.7 months.
For `C[C@@H]1Cc2c(ccc3[nH]ncc23)[C@@H](c2ccc(NC3CN(CCCF)C3)cn2)N1CC(F)(F)F` [camizestrant], the “Median PFS” value in data set [2] (SERENA-2, camizestrant 75 mg) is 7.2 months; in data set [2] (SERENA-2, camizestrant 150 mg), 7.7 months.
Consider `CC1=C(c2cccc(O)c2)[C@H](c2ccc(OCCN3CC(CF)C3)cc2)Oc2ccc(O)cc21` [GDC-0927], for which the “Patients with decline in PIK3CA/AKT1 MAF” value in data set [3] is on record as 8 of 13. In [4] (N = 42), the “AEs leading to withdrawal” value is “no reports and None”; the Deaths entry is given as “no deaths; also recorded: no reports”; the “Dose modifications due to AEs” value is given as “no dose modifications”; the “Grade 4 or grade 5 AEs” value was “no grade 4 or grade 5 AEs; also recorded: no grade 4 or 5 AEs”. Further, in [4] (N = 42), the “Treatment-related serious adverse events (SAE)” value is given as “no reports”. The “Patients with any adverse events” value in [4] (N = 42, 600-1,400 mg once daily oral, regardless of causality, any grade) is 37 n (%) and 37 (88) n (%). Also, in [4] (setting [11]), the Constipation is 6 n (%) and 6 (14) n (%); the Diarrhea was 5 n (%) and 5 (12) n (%); the Fatigue is 5 n (%) and 5 (12) n (%); the Hot flush is 8 n (%) and 8 (19) n (%). Moreover, in data set [4] (setting [11]), the Nausea is 8 n (%) and 8 (19) n (%); the “Patients with at least one adverse event” value is 30 n (%) and 30 (71) n (%); the “Total number of events” value is on record as 109. In data set [4] (setting [12]), the Constipation is on record as 0 n (%), the Diarrhea is given as 0 n (%), the Fatigue was 0 n (%) and the Hot flush is given as 0 n (%). In data set [4] (setting [12]), the Nausea is given as 0 n (%), the “Patients with at least one adverse event” value is 0 n (%) and the “Total number of events” value turned out to be 0. In [4] (setting [13]), the Anemia is 6 n (%) and 6 (14) n (%); the Arthralgia was 8 n (%) and 8 (19) n (%); the “Aspartate aminotransferase (AST) increased” value is reported as 5 (12) n (%); the Asthenia is reported as 5 (12) n (%). In [4] (setting [13]), the Back pain is 7 n (%) and 7 (17) n (%); the Constipation was 9 n (%) and 9 (21) n (%); the Cough is 5 (12) n (%); the Diarrhea was 9 n (%) and 9 (21) n (%). In addition, in data set [4] (setting [13]), the Fatigue was 8 n (%) and 8 (19) n (%); the Headache was 6 n (%) and 6 (14) n (%); the Hot flush was 8 n (%) and 8 (19) n (%); the Nausea was 14 n (%) and 14 (33) n (%). In data set [4] (setting [13]), the Pain in extremity is listed as 5 (12) n (%); the Vomiting is 7 n (%) and 7 (17) n (%). In [4] (setting [14]), the Anemia is 0 n (%), the Arthralgia was 0 n (%), the “Aspartate aminotransferase (AST) increased” value is 0 n (%) and the Asthenia is given as 1 (2) n (%). Besides, in data set [4] (setting [14]), the Back pain is 2 n (%) and 2 (5) n (%); the Constipation is 0 n (%); the Cough is 0 n (%); the Diarrhea is listed as 0 n (%). In addition, in data set [4] (setting [14]), the Fatigue is given as 0 n (%), the Headache was 0 n (%), the Hot flush is listed as 0 n (%) and the Nausea is on record as 0 n (%). Further, in data set [4] (setting [14]), the Pain in extremity is 0 n (%), the “Patients with any adverse events” value is on record as 9 (21) n (%) and the Vomiting was 0 n (%). Further, in [4] (N = 42, seven patients), the “Patients with AEs that led to dose interruptions” value worked out at 17% and the “Patients with at least one SAE considered unrelated to GDC-0927” value is listed as 17%. In addition, in data set [4] (N = 42, two patients, both considered unrelated), the “Patients with AEs of special interest (grade 2 deep vein thrombosis, grade 2 jugular vein thrombosis)” value turned out to be 5%. Moreover, the DLTs entry in data set [4] (day −7 through first cycle (35 days), 600-1,400 mg/day) is reported as “no reports of DLTs”. Moreover, the MTD entry in [4] (oral once daily, doses up to the MAD of 1,400 mg/day) was “not reached”. Further, the “Prevalence of ESR1 mutations in on-treatment samples” value in data set [5] was found to be 35%. Besides, the “Reduction in FES uptake” value in data set [6] is over 90%. Also, in [7] (N = 42), the “Confirmed complete or partial responses” value was “no complete or partial responses; also recorded: no confirmed CRs or PRs”. In addition, the “Patients with confirmed best overall response of non-CR/PD” value in data set [7] (five patients, all at 1,400 mg) was 14%. Moreover, the “Patients achieving clinical benefit” value in data set [7] (patients with baseline ctDNA ESR1 mutation(s), six of 22) came out at 27%. The “Patients achieving clinical benefit” value in [7] (patients without detectable baseline ctDNA ESR1 mutations, 6 of 20) came out at 30%. Also, the “ER agonism in the uterus” value in [8] is “lacked ER agonism”. Moreover, the “Tolerability at efficacious dose range” value in data set [9] (10–100 mg/kg/day) is reported as “well tolerated”. Besides, the “Antitumor activity in xenograft models” value in data set [9] (ER+ breast cancer xenograft models) is recorded as “induces tumor regression; also recorded: dose-dependent antitumor activity”. Besides, in [9], the “In vivo efficacious dose range” value is 10 to 100 mg/kg/day. Also, the “Reduction in ER expression (ER protein, IHC), average” value in data set [10] was “approximately 40%”. In addition, in [1], the ER antagonist/agonist profile result is recorded as “full antagonist profile” and the ER degradation entry was “ER degradation in all ER^+ cell lines tested”.
